Measured values: ChEMBL document CHEMBL4251704, “Discovery of Pyridopyrimidinones as Potent and Orally Active Dual Inhibitors of PI3K/mTOR” (ACS Med Chem Lett, 2018)

Legend:
[1] = molecular target: T1, Phosphatidylinositol 4,5-bisphosphate 3-kinase catalytic subunit alpha isoform (Homo sapiens, UniProt P42336); assay: Inhibition of PI3Kalpha in human MCF7 cells assessed as reduction in AKT phosphorylation at 1 uM after 2 hrs by ELISA relative to control; assay type: cell-based
[2] = molecular target: T2, Serine/threonine-protein kinase mTOR (Homo sapiens, UniProt P42345); assay: Inhibition of mTOR in human MCF7 cells assessed as reduction in P70S6K phosphorylation after 4 hrs by […] assay; assay type: cell-based
How it was run: (§1)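 MCF-7 cells were incubated with compound for 4 h. Phosphorylation of Akt at S473 and of p70s6k at T389 was read by […], and IC50 was derived.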

[3] = molecular target: T1, Phosphatidylinositol 4,5-bisphosphate 3-kinase catalytic subunit alpha isoform; assay: Inhibition of PI3Kalpha in human MCF7 cells assessed as reduction in AKT phosphorylation after 4 hrs by ADP-Glo assay; assay type: cell-based; how it was run: as §1
[4] = Tmax in mouse at 3 mg/kg, po; assay type: ADME, organism-based; conditions: in vivo
How it was run: (§2)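 Single oral dose of 3 mg/kg to mice, given in 10% DMSO/65% PEG400/25% H2O or in 10% DMSO/80% PEG400/10% H2O depending on the compound. Plasma exposure was measured.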

[5] = Protein binding in rat plasma; assay type: ADME, cell-free
[6] = Protein binding in mouse plasma; assay type: ADME, cell-free
[7] = molecular target: T2, Serine/threonine-protein kinase mTOR; assay: Inhibition of mTOR (unknown origin) using ULight-4E-BP1(Thr37/46) peptide as substrate measured after 2 hrs by HTRF assay
[8] = test system: Mus musculus; assay: Toxicity in Balb/c mouse xenografted with human PC3M cells assessed as body weight loss at 1 to 10 mg/kg, po administered once daily for 21 days measured daily during compound dosing; assay type: organism-based; conditions: in vivo, 504 h
How it was run: (§3)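 Nude mice bearing PC-3M tumors received 1, 3 or 10 mg/kg by oral gavage once daily for 21 days, with 10 mice per group.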

[9] = Clearance in mouse at 1 mg/kg, iv; assay type: ADME, organism-based; conditions: in vivo
How it was run: (§4)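 Mice were dosed intravenously at 1 mg/kg. The vehicle was either 10% DMSO/65% PEG400/25% H2O or 10% DMSO/80% PEG400/10% H2O, depending on the compound.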

[10] = Oral bioavailability in mouse at 3 mg/kg; assay type: ADME, organism-based; conditions: in vivo; how it was run: as §2
[11] = AUC (0 to last) in mouse at 1 mg/kg, iv; assay type: ADME, organism-based; parameters: dose 1 mg/kg, time 0 - last, route intravenous; conditions: in vivo; how it was run: as §4
[12] = molecular target: Phosphatidylinositol 4,5-bisphosphate 3-kinase catalytic subunit gamma isoform (Homo sapiens, UniProt P48736); assay: Inhibition of human PI3K p120gamma using phosphatidylinositol 4,5-bisphosphate as substrate after 30 mins by HTRF assay
Phosphatidylinositol 4,5-bisphosphate 3-kinase catalytic subunit gamma isoform, sequence (P48736 whole entry, canonical isoform): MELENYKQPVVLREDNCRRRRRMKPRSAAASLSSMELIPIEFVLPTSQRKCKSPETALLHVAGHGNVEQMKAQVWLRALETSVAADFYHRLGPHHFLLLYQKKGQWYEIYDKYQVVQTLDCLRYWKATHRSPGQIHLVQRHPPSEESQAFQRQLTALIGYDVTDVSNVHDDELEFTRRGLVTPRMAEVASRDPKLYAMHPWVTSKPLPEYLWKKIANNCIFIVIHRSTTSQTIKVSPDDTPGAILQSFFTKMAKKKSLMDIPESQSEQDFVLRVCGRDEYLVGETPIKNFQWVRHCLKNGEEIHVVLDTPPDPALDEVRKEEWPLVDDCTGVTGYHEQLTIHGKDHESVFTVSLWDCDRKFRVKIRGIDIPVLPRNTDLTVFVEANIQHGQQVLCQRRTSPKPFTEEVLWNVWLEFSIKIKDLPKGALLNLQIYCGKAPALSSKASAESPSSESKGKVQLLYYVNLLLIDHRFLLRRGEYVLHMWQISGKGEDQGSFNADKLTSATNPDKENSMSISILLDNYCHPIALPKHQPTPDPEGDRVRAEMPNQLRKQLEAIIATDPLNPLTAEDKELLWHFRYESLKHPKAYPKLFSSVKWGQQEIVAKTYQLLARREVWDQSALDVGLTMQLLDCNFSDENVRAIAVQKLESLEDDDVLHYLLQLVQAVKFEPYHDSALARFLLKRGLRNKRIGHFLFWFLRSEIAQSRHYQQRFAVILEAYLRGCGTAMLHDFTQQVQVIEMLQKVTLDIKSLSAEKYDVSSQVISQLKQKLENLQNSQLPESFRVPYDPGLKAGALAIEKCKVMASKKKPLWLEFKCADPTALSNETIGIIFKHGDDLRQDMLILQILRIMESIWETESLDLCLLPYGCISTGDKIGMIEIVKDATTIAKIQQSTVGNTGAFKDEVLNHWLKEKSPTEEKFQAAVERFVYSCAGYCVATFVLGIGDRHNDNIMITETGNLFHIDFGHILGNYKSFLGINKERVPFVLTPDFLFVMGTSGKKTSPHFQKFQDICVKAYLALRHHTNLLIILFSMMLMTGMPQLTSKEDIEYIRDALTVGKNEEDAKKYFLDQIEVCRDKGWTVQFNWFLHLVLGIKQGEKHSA

[13] = Cmax in mouse at 3 mg/kg, po; assay type: ADME, organism-based; parameters: dose 3 mg/kg, route oral; conditions: in vivo; how it was run: as §2
[14] = molecular target: PI3-kinase p110-delta/p85-alpha (Homo sapiens, UniProt O00329); assay: Inhibition of human PI3K p110delta/p85alpha using phosphatidylinositol 4,5-bisphosphate as substrate after 30 mins by HTRF assay; assay type: protein-complex assay
PI3-kinase p110-delta/p85-alpha, sequence (P27986 whole entry): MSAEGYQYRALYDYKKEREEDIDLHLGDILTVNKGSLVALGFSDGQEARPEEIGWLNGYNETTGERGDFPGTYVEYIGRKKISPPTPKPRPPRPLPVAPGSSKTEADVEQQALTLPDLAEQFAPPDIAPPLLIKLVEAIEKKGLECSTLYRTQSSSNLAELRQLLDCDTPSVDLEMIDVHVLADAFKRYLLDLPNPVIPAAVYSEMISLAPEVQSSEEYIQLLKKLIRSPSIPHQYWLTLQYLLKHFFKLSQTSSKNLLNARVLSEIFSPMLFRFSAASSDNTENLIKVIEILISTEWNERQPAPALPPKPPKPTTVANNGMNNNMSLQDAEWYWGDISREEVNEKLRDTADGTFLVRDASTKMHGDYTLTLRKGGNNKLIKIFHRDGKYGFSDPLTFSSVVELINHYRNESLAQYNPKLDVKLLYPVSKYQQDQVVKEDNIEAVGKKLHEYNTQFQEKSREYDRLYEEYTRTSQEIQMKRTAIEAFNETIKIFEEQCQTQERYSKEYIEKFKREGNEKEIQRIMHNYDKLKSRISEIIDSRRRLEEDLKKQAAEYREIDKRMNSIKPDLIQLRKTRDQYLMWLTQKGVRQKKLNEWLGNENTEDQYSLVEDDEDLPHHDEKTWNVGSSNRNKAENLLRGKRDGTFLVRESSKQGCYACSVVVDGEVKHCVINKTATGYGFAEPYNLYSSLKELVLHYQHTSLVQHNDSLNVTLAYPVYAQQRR
PI3-kinase p110-delta/p85-alpha, sequence (O00329 whole entry): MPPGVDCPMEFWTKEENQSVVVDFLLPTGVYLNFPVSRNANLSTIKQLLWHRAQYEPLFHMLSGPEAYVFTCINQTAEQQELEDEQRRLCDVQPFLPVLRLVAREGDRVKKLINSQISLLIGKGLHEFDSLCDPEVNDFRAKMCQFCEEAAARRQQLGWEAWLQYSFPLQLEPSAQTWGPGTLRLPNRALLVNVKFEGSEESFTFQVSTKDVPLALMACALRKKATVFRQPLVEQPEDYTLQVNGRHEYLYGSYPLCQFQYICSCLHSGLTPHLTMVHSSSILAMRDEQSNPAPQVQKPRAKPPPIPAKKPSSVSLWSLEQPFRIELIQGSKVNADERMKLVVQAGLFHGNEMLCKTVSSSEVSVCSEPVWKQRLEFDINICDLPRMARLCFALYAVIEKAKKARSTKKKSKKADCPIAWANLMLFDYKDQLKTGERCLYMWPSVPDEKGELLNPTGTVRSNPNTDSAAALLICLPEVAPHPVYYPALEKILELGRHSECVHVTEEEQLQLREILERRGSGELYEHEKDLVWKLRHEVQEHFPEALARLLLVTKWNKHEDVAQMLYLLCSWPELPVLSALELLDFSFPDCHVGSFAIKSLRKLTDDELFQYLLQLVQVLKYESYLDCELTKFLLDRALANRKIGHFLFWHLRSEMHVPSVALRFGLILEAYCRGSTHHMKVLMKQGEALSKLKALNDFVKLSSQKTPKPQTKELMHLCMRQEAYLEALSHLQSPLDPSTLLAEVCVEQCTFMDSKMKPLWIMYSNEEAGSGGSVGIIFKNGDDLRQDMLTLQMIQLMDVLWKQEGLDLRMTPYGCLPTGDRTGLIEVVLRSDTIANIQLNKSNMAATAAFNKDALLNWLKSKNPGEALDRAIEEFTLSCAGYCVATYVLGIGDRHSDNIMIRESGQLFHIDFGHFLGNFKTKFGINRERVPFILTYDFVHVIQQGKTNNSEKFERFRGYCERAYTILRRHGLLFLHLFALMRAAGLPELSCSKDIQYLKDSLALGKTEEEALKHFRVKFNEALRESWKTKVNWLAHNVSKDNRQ

[15] = AUC (0 to last) in mouse at 3 mg/kg, po; assay type: ADME, organism-based; parameters: dose 3 mg/kg, time 0 - last, route oral; conditions: in vivo; how it was run: as §2
[16] = test system: PC-3M; assay: Antitumor activity against human PC3M cells xenografted in Balb/c mouse assessed as tumor growth inhibition administered orally once daily for 21 days measured twice a week during compound dosing; assay type: functional, cell-based; how it was run: as §3
[17] = Volume of distribution at steady state in mouse at 1 mg/kg, iv; assay type: ADME, organism-based; conditions: in vivo, read-out: Vdss; how it was run: as §4
[18] = Half life in mouse at 1 mg/kg, iv; assay type: ADME, organism-based; conditions: in vivo; how it was run: as §4
[19] = molecular target: PI3K p110 beta/p85 alpha (Homo sapiens, UniProt P42338); assay: Inhibition of human PI3K p110beta/p85alpha using phosphatidylinositol 4,5-bisphosphate as substrate after 30 mins by HTRF assay; assay type: protein-complex assay
PI3K p110 beta/p85 alpha, sequence (P27986 whole entry): as the sequence (P27986 whole entry) above
PI3K p110 beta/p85 alpha, sequence (P42338 whole entry): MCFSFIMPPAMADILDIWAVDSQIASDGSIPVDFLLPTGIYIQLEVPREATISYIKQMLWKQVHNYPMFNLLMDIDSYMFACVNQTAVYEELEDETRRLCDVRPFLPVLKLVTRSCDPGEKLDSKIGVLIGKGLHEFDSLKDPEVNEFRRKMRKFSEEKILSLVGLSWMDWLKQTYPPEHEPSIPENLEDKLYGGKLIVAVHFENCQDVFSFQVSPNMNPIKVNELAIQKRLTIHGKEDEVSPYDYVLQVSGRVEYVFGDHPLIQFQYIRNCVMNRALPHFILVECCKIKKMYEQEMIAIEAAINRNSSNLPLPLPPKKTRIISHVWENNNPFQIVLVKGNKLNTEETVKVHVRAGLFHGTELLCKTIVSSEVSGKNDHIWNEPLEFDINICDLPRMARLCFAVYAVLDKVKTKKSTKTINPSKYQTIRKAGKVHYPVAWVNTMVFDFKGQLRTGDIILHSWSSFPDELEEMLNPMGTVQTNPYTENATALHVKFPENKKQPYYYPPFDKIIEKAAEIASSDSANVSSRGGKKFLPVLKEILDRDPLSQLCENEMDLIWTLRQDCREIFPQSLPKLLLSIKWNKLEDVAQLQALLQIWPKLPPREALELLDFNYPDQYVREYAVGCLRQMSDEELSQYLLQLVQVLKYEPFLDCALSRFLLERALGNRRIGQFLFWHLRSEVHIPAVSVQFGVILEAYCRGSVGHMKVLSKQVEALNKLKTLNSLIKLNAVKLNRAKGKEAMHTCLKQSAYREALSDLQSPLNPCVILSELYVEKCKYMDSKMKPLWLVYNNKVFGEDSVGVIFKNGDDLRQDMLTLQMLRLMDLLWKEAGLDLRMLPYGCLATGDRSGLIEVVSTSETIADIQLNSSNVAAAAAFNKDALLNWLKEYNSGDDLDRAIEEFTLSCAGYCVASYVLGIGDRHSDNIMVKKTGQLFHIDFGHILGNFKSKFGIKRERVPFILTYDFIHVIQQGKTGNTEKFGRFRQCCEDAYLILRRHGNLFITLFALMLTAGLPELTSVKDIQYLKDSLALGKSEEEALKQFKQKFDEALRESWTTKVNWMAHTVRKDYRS

[20] = Protein binding in human plasma; assay type: ADME, cell-free
[21] = molecular target: T1, Phosphatidylinositol 4,5-bisphosphate 3-kinase catalytic subunit alpha isoform; assay: Inhibition of PI3Kalpha (unknown origin) using PIP2 as substrate measured after 30 mins by HTRF assay

T1 sequence (P42336 whole entry, canonical isoform): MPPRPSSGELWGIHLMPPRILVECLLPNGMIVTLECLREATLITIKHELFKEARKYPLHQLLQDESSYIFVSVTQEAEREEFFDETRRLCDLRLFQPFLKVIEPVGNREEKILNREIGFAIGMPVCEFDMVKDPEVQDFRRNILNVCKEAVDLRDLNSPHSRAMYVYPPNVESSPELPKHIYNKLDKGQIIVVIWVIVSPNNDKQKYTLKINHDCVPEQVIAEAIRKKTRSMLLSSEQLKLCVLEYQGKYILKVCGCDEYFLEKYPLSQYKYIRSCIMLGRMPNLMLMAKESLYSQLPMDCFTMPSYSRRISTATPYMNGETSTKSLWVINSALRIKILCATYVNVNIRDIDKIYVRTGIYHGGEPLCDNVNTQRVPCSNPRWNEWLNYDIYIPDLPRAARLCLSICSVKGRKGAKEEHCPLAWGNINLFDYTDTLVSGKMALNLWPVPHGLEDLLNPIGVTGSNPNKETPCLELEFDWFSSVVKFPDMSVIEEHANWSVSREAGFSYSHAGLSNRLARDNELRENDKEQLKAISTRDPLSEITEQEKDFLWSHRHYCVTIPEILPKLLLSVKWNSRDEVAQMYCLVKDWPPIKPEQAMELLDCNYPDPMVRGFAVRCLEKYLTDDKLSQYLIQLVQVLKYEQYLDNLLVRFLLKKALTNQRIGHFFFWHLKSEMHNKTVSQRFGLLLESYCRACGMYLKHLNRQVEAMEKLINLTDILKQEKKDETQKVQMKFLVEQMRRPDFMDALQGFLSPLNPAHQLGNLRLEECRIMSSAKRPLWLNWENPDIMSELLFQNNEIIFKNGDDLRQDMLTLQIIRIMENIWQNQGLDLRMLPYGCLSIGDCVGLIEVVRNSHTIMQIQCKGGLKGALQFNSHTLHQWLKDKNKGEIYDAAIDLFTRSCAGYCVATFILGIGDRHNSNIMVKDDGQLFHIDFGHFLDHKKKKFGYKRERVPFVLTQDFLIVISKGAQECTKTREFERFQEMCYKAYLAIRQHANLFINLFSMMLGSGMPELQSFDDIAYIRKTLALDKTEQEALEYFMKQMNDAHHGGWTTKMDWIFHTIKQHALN

inhibition [1] [%]	IC50 [2] [nM]	IC50 [3] [nM]	SMILES	other results
81			CCc1ncc(-c2ccc3nccc(=O)n3c2)cc1NS(=O)(=O)c1ccccc1F	
90	119	27.9	COc1ncc(-c2ccc3ncc(C)c(=O)n3c2)cc1NS(=O)(=O)c1ccc(F)cc1F	
76			CCOc1cnc2ccc(-c3cnc(OC)c(NS(=O)(=O)c4ccc(F)cc4F)c3)cn2c1=O	
50			COc1ncc(-c2cc3c(N4CCNC(=O)C4)ncnc3cn2)cc1NS(=O)(=O)c1ccc(F)cc1F	
93	89.2	11.6	COc1ncc(-c2ccc3ncc(Cl)c(=O)n3c2)cc1NS(=O)(=O)c1ccc(F)cc1F	Tmax [4]: 2.67 h; fraction unbound [5]: < 0.01; fraction unbound [6]: 0.005; IC50 [7]: 4.7 nM; Activity [8]: Non-Toxic; clearance [9]: 1.4 mL/min/kg; bioavailability [10]: 108%; AUC(0-t) [11]: 11900 ng·h/mL; IC50 [12]: 1 nM; Cmax [13]: 5450 ng/mL; IC50 [14]: 16 nM; AUC(0-t) [15]: 38600 ng·h/mL; TGI [16]: Dose-dependent effect; Vd [17]: 0.472 L/kg; half-life [18]: 3 h; IC50 [19]: 34 nM; fraction unbound [20]: < 0.01; IC50 [21]: 3.4 nM
63			COc1ncc(-c2ccc3nccc(=O)n3n2)cc1NS(=O)(=O)c1ccc(F)cc1F	
75			COc1ncc(-c2ccc3nncc(N4CCOCC4)c3c2)cc1NS(=O)(=O)c1ccc(F)cc1F	
29			COc1ncc(-c2cn3c(=O)ccnc3cn2)cc1NS(=O)(=O)c1ccc(F)cc1F	
94	153	23.9	COc1ncc(-c2ccc3nccc(=O)n3c2)cc1NS(=O)(=O)c1ccccc1C	
94	> 400	141	COc1ncc(-c2ccc3nccc(=O)n3c2)cc1NS(=O)(=O)c1ccccc1F	
95	138	54.1	COc1ccc(S(=O)(=O)Nc2cc(-c3ccc4nccc(=O)n4c3)cnc2OC)cc1	
98	66	16	COc1ncc(-c2ccc3nccc(=O)n3c2)cc1NS(=O)(=O)c1ccc(F)cc1F	Tmax [4]: 0.333 h; fraction unbound [5]: 0.008; fraction unbound [6]: 0.019; IC50 [7]: 19.2 nM; clearance [9]: 5.15 mL/min/kg; bioavailability [10]: 139%; AUC(0-t) [11]: 3280 ng·h/mL; Cmax [13]: 4080 ng/mL; AUC(0-t) [15]: 13800 ng·h/mL; Vd [17]: 0.443 L/kg; half-life [18]: 1 h; fraction unbound [20]: 0.005; IC50 [21]: 3.1 nM
53			CCS(=O)(=O)Nc1cc(-c2ccc3nccc(=O)n3c2)cnc1OC	
76			COc1ncc(-c2ccc3nccc(=O)n3c2)cc1NS(=O)(=O)C1CC1	
96	64	67	COc1ncc(-c2ccc3nccc(=O)n3c2)cc1NS(=O)(=O)c1cccc(F)c1	
47			COc1ncc(-c2cnc3nccc(-c4cnn(C)c4)c3c2)cc1NS(=O)(=O)c1ccc(F)cc1F	

inhibition [1] [%]	IC50 [2] [nM]	IC50 [3] [nM]	SMILES	other results
85			Cc1ncc(-c2ccc3nccc(=O)n3c2)cc1NS(=O)(=O)c1ccc(F)cc1	
92	> 400	32.8	O=c1ccnc2ccc(-c3cnc(Cl)c(NS(=O)(=O)c4ccc(F)cc4F)c3)cn12	
95	106	80.7	COc1ncc(-c2ccc3nccc(=O)n3c2)cc1NS(=O)(=O)c1ccc(F)cc1	
94	246	57.4	COc1ncc(-c2ccc3nccc(=O)n3c2)cc1NS(=O)(=O)c1ccc(C#N)cc1	
94	163	48.7	COc1ncc(-c2ccc3nccc(=O)n3c2)cc1NS(=O)(=O)c1ccc(C(F)(F)F)cc1	
98	77.2	78.2	COc1ncc(-c2ccc3nccc(=O)n3c2)cc1NS(=O)(=O)c1cc(F)cc(F)c1	
96	108	45	COc1ncc(-c2ccc3nccc(=O)n3c2)cc1NS(=O)(=O)c1cc(F)ccc1F	
95	198	98.8	COc1ncc(-c2ccc3nccc(=O)n3c2)cc1NS(=O)(=O)c1ccccc1	
91	> 400	34.4	O=c1ccnc2ccc(-c3cnc(Cl)c(NS(=O)(=O)c4ccccc4F)c3)cn12	
81			Cc1ncc(-c2ccc3nccc(=O)n3c2)cc1NS(=O)(=O)c1ccc(F)cc1F	
82			Cc1ncc(-c2ccc3nccc(=O)n3c2)cc1NS(=O)(=O)c1ccccc1F	
60			CCOc1ncc(-c2ccc3nccc(=O)n3c2)cc1NS(=O)(=O)c1ccccc1F	
96	223	48.8	COc1ncc(-c2ccc3nccc(=O)n3c2)cc1NS(=O)(=O)c1ccc(Cl)cc1	
86			CCc1ncc(-c2ccc3nccc(=O)n3c2)cc1NS(=O)(=O)c1ccc(F)cc1F	
78			COc1ncc(-c2ccc3nccc(=O)n3c2)cc1NS(=O)(=O)CC(F)(F)F	
